# ABCB6 inh MLPCN: human ABCB6 transporter inhibition. actives 0.19% (n = 360,000). fluorescence ratio to DMSO, % at 10 µM. AID 602162. Q9NP58. K562-ABCB6 porphyrin accumulation, flow cytometry, 1 h; hits give low values;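 active = fluorescence ratio to DMSO below 75%, the collection mean minus 3 SD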;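 note: signal is porphyrin accumulated inside mitochondria; 100% equals median channel fluorescence of DMSO control wells; lower ratio means ABCB6 inhibition with less porphyrin fluorescence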
# FGF22 binding: shifts melting point of recombinant human FGF22; Q9HCT0; recombinant FGF22 thermal shift, SYPRO orange fluorescence; percent of sucrose octasulfate shift, DMSO zero; activity (Tm shift, normalised), % at 9.99 µM; actives 1.5% (n = 340,000); AID 651658;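 active = mean Tm shift, scaled 0 neutral to 100 positive control, at about 1.3% or above, every replicate too, limit read from the data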
# Exocytosis inh: blocks lytic granule exocytosis. inhibition, % at 10 µM. actives 0.66% (n = 360,000). TALL-104 LAMP-1 surface exposure, flow cytometry; cells stimulated with thapsigargin and PMA;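 active = inhibition above about 55%, limit read from the data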
# MT1-MMP act inh: blocks activation of human MT1-MMP; GFP/RFP ratio change, % at 20 µM; HT1080 RFP-PRO-GFP cells, GFP/RFP ratio fluorescence, overnight; percent of plate control window, DMSO zero; actives 0.061% (n = 360,000); P50281;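 active = GFP/RFP ratio change of at least 30% with cell ATP level not reduced by more than half and red fluorescence within 50% of control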
#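 Assay system – RFP-PRO-GFP reporter HT1080 cells · Compound dosing – single dose of 20 µM compound, 1% DMSO final · Incubation – overnight compound exposure at 37 °C · Measure – GFP/RFP fluorescence ratio · Benchmarks – DMSO wells and RFP-L50D-GFP cells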
# VLA-4 inh: inhibition in a human VLA-4 binding assay; P13612; inhibition, % (about 7 µM as worked out from the volumes in the protocol); AID 2557; actives 0.2% (n = 330,000); VLA-4 expressing cells, ligand binding flow cytometry; in the data active = inhibition above about 50%
# DAGLB inh: blocks human DAGLB lipase activity | AID 504411 | HEK293T DAGLB membrane lysate, EnzChek fluorogenic substrate | inhibition, % at 5.17 µM | actives 0.059% (n = 340,000); in the data active = inhibition above about 34%;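 note: 0% = enzyme with vehicle and 100% = wells lacking enzyme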
# Target sequence (Q8NCG7 whole entry, looked up): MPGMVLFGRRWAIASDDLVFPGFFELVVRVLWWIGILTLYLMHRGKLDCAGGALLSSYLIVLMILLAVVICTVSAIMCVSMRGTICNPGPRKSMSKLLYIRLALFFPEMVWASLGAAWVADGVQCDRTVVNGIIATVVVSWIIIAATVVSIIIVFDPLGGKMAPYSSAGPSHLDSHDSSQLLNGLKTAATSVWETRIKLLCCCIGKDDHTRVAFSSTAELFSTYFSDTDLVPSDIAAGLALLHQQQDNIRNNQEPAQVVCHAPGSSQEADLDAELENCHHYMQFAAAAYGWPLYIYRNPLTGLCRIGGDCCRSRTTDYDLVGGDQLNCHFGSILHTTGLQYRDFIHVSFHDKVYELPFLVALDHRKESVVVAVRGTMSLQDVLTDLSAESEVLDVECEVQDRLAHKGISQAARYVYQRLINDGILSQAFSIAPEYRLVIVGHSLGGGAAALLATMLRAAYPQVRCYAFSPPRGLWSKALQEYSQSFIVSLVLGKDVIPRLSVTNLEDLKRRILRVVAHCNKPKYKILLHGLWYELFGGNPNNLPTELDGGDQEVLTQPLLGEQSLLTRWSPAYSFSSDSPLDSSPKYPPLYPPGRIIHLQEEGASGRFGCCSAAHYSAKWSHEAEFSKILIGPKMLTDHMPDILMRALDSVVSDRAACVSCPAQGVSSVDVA
# The depositor's hits bear a star; . = no result given; ! = a repeat was not active. A selection: hits, their analogues and other compounds. The true share with any hit is near 2%.
SMILES,ABCB6 inh MLPCN,FGF22 binding,Exocytosis inh,MT1-MMP act inh,VLA-4 inh,DAGLB inh
COc1cccc(CN2CCC2(C)C(=O)Nc2cccc3cccnc23)c1OC (centres undefined),98.0,0.3,-3.4,-0.8,.,.
CCN1C(C)=C(C)S/C1=C1\SC(=S)N(C2CCCCC2)C1=O,95.0,44.1*,-2.2,-3.7,14.8,-0.3
O=C1CCCCC1C(O)(C(=O)c1ccccc1)c1ccccc1 (centres undefined),99.0,43.3*,-3.8,2.7,.,-4.5
O=C(NC(=S)N1CCN(c2nc(-c3ccccc3)cs2)CC1)c1cncc(Br)c1,98.0,43.3*,2.2,5.9,5.2,4.5
Cc1cccc(NC(=O)CNC(=O)COc2cc(F)ccc2[N+](=O)[O-])c1C,102.0,43.1*,0.5,-1.0,7.2,1.7
C[C@H](CO)N1C[C@H](C)[C@H](CN(C)S(=O)(=O)c2ccc(Oc3ccccc3)cc2)OCc2cn(nn2)CCCC1=O,.,0.3,.,.,.,.
COc1ccccc1/C=N/NC(=O)c1ccc(NC(=O)c2cccc([N+](=O)[O-])c2)cc1,.,.,.,.,6.1,.
C[C@@H]1CN([C@@H](C)CO)C(=O)c2cc(NS(=O)(=O)c3ccc(F)cc3)ccc2O[C@@H](C)CCCCO[C@@H]1CN(C)Cc1ccncc1,.,-0.1,.,.,.,.
COc1ccc(Cn2nnnc2C(c2cc3cc(C)ccc3[nH]c2=O)N2CCN(C)CC2)cc1 (centres undefined),100.0,43.5*,2.5,-5.1,0.0,3.3
C=CCN1C(=O)C2(NC(=O)c3ccccc3N2)c2ccccc21 (centres undefined),97.0,43.0*,2.9,-1.0,-40.2,-0.4
O=C(C[C@@H]1CC[C@@H]2[C@H](COC[C@H](O)CN2CC2CC2)O1)NCc1ccc(Cl)cc1,.,0.1,.,.,.,.
COc1cccc(NC(=O)CSc2ncc(S(=O)(=O)c3ccccc3)c(=O)[nH]2)c1,96.0,1.8*,0.3,1.1,7.1,1.9
C[C@@H]1CN([C@@H](C)CO)C(=O)Cc2cc(NS(=O)(=O)c3cn(C)cn3)ccc2O[C@@H]1CN(C)C,.,0.1,.,.,.,.
COc1ccc(C(=O)NC(=S)NCc2cccnc2)cc1Br,99.0,0.3,-1.4,1.3,-4.2,1.7
CC(c1ccccc1)C1C(C#N)=C(N)OC2=C1C(=O)CC(C)(C)C2 (centres undefined),100.0,.,75.3*,5.4,-1.6,3.9
COCC(=O)N1C[C@@H](C)[C@H](OC)CN(C)C(=O)c2cc(NC(=O)c3ccc(OC)cc3)ccc2OC[C@H]1C,.,0.1,.,.,.,.
C[C@@H]1CN([C@@H](C)CO)C(=O)c2cc(-c3ccncc3)cnc2O[C@H]1CN(C)Cc1ccc(Oc2ccccc2)cc1,.,0.3,.,.,.,.
Cc1cccn2cc(-c3cc4ccccc4oc3=O)nc12,89.0,43.0*,1.0,1.3,3.8,-0.5
O=C1C=CCC(/C=C/c2ccccc2)O1 (centres undefined),.,43.7*,.,.,14.0,.
CN(C)c1cc(N/N=C\c2ccccc2)nc(N(C)C)n1,95.0,43.0*,-1.9,-3.7,0.0,-7.4
COC(=O)C(CC(=O)c1ccc(C)cc1)n1nc(C)cc1C (centres undefined),101.0,-0.1,56.6*,-2.3,-7.8,-3.0
COc1ccc(C2=NOC(C(=O)N3CCCc4ccccc43)C2)cc1 (centres undefined),104.0,.,0.6,0.7,6.0,-2.2
Cn1cc(CNC(=O)Nc2ccc3c(c2)OCO3)cn1,96.0,.,4.5,4.1,0.2,0.0
C[C@@H]1CN([C@@H](C)CO)C(=O)c2cc(C#CC3CCCC3)cnc2O[C@@H]1CN(C)C(=O)c1ccncc1,.,-0.3,.,.,.,.
CCc1ccc(NC(=O)CSc2nc3ccsc3c(=O)n2CCCCCC(=O)O)cc1,110.0,43.5*,-1.9,1.5,8.3,2.4
SMILES,ABCB6 inh MLPCN,FGF22 binding,Exocytosis inh,MT1-MMP act inh,VLA-4 inh,DAGLB inh
N#Cc1ccc(N=c2ssnc2Cl)cc1,106.0,.,99.3*!,-4.0,-5.2,2.0
O=C(Cc1ccncc1)NCC[C@H]1CC[C@H](NC(=O)Nc2ccc(F)cc2)[C@@H](CO)O1,.,-0.6,.,.,.,.
CCN1CCN(c2ncnc3scc(-c4ccc(OC)cc4)c23)CC1,96.0,-0.2,-6.5,-19.4,5.0,-1.5
CCOC1=CC2=C(C(=O)C(Cl)=CC2=O)[C@@H]2CN(S(=O)(=O)c3ccc(C)cc3)[C@@H](c3ccccc3)[C@H]12,101.0,0.1,98.3*,-0.2,.,.
O=c1[nH]nc(SCc2nc3ccccc3s2)n1C1CC1,105.0,43.0*,-0.6,3.5,9.7,-4.8
CN1[C@@H]2c3ccc(-c4ccncc4)c(=O)n3C[C@@H]2[C@@H](CO)[C@@H]1C(=O)NCCc1ccccc1,.,0.2,.,.,.,.
CCSC1(SCC)N=C(N)C2(C#N)C(c3ccc(F)cc3)C12C#N (centres undefined),89.0,.,68.6*,2.4,11.9,-0.6
O=C(Nc1ccccc1F)N[C@H]1CC[C@@H](CCNC(=O)C2CCC2)O[C@@H]1CO,.,0.0,.,.,.,.
CN(C)CC(=O)Nc1ccc2c(c1)[C@@H]1C[C@@H](CC(=O)NC3CCCCC3)O[C@H](CO)[C@@H]1O2,.,-0.3,.,.,.,.
CCS(=O)(=O)N1CC(=O)N2[C@@H](CO)[C@H](c3ccc(-c4ccccc4F)cc3)[C@@H]2C1,.,1.1,.,.,.,.
CC(=O)Nc1cc2c(cc1Cl)Cc1cc(Cl)ccc1-2,95.0,43.3*,-10.4,-4.0,.,-5.4
O=C(CN1CCC(NC(=O)c2ccccc2F)CC1)Nc1ccc2c(c1)OCCO2,95.0,43.4*,-2.8,2.5,-2.5,-0.5
CCOC(=O)N1CCN(C(=O)C(=O)NNC(=O)COc2ccc(Cl)cc2)CC1,105.0,43.5*,5.0,-1.2,0.8,0.5
O=Cc1cc2ccccc2nc1SCCCF,272.0,0.1,58.9*,2.0,13.0,-2.9
O=C(N/N=C/c1ccccc1)C(=O)N/N=C/c1ccccc1,102.0,0.1,1.7,0.5,3.6,-0.7
O=C(C[C@@H]1C[C@H]2c3cc(NC(=O)C4CCC4)ccc3O[C@H]2[C@@H](CO)O1)NCc1cccnc1,.,0.0,.,.,.,.
C[C@H](CO)N1C[C@H](C)[C@@H](CN(C)S(C)(=O)=O)Oc2ccc(NS(C)(=O)=O)cc2C1=O,.,-0.1,.,.,.,.
COc1ccccc1-c1ccc2c(c1)[C@H]1[C@H](CCN1S(=O)(=O)c1ccccc1OC)[C@@H](CO)N2,.,0.1,.,.,.,.
COc1ccccc1NC(=O)/C(C#N)=C/c1c(C)nn(-c2ccc(F)cc2)c1Cl,92.0,43.2*,-3.6,-3.7,15.2,-4.0
CC(=O)N1[C@@H](CO)[C@@H]2c3ccccc3N(C(=O)c3ccccc3)C[C@@H]21,.,0.3,.,.,.,.

# Source: PubChem BioAssay (several laboratories)
